A short description of data set [1]: folding enthalpy; higher = less favourable; fluorescence melt of hairpins on a sequencing array, two-state fit. The note with it: sodium 0.088 M. In short, it runs like this: (§1)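 With Cy3 and quencher oligos annealed, library hairpins on a sequenced MiSeq flow cell were imaged for Cy3 fluorescence in 50 mM Na-HEPES pH 8.0, 25 mM NaCl, in 2.5 °C steps up to 60 °C. Melting temperature and folding enthalpy were derived from bootstrapped two-state fits of signals normalised to pre-quench Cy3 and to control constructs. Four replicates were combined by inverse variance, with fitted temperatures raised by 9.35 °C to match UV melts.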

The nature of data set [2]: melting temperature; fluorescence melt of hairpins on a sequencing array, two-state fit, raised by 9.35 °C to match UV melts. To be noted: sodium 0.088 M. An outline of the steps: as §1

As for GGCGTCGGAAACGGCGTC (.((.((....)).)).), the folding enthalpy in data set [1] was -27.7 kcal/mol. For the same sequence, the Tm in data set [2] was 53.9 °C.

Take GGCGTTACGAAAGTAGCC (((..(((....)))))): in data set [1], the folding enthalpy was -39.7 kcal/mol. Further, the Tm in data set [2] worked out at 55 °C.

GGCGTTCCGAAAGGAGCC (((..(((....)))))): in data set [1], the folding enthalpy was -20.5 kcal/mol. In addition, the Tm in data set [2] is 51.7 °C.

Take GGCGTTCGAAAGAAGCC (((.(((....)))))): the folding enthalpy in data set [1] was -23.2 kcal/mol. Moreover, the Tm in data set [2] turned out to be 50.8 °C.

As for GGCGTTCGAAAGAAGGCC (((.(((....))).))), the folding enthalpy in data set [1] is -39.4 kcal/mol. Moreover, the Tm in data set [2] amounted to 61.1 °C.

For GGCGTTGCGAAAGCAGCC (((..(((....)))))), in data set [1], the folding enthalpy was -32.3 kcal/mol. The Tm in data set [2] stood at 63.1 °C.

With GGCTAACGAAAGTTGCC (((.(((....)))))), the folding enthalpy in data set [1] was -30 kcal/mol. Further, the Tm in data set [2] came to 54 °C.

As for GGCTAAGGAAACCTAGCC (((((.(....).))))), in data set [1], the folding enthalpy was -31.5 kcal/mol. The Tm in data set [2] was determined as 46.6 °C.

For GGCTAAGGAAACTTAGCC (((((((....))))))), the folding enthalpy in data set [1] was -37.7 kcal/mol. Also, the Tm in data set [2] turned out to be 60.8 °C.

In the case of GGCTACACGAAAGTGGCC (((..(((....)))))), the folding enthalpy in data set [1] is -24.3 kcal/mol. For the same sequence, the Tm in data set [2] amounted to 51.6 °C.

Consider GGCTACGAAAGTAAGGCC ((((((....)))..))), for which the folding enthalpy in data set [1] is -23.3 kcal/mol. Also, the Tm in data set [2] came out at 48.2 °C.

With GGCTACGAAAGTACGCC ((((((....))).))), in data set [1], the folding enthalpy was -33.4 kcal/mol. In addition, the Tm in data set [2] was 53.5 °C.

In the case of GGCTACGAAAGTAGAGCC ((((((....)))..))), in data set [1], the folding enthalpy is -20 kcal/mol. For the same sequence, the Tm in data set [2] turned out to be 49.5 °C.

With GGCTACGAAAGTATCGCC ((((((....)))..))), the folding enthalpy in data set [1] is -22.5 kcal/mol. Further, the Tm in data set [2] was determined as 40.6 °C.

As to GGCTACGGAAACGTGGCC (((.(((....))).))), the folding enthalpy in data set [1] was -47.4 kcal/mol. Further, the Tm in data set [2] came out at 60.1 °C.

Consider GGCTAGACGAAAGTCGCC (((..(((....)))))), for which the folding enthalpy in data set [1] is -25.2 kcal/mol. Also, the Tm in data set [2] was 53.4 °C.

GGCTATGAAAATAGCC ((((((....)))))): the folding enthalpy in data set [1] is -45.7 kcal/mol. Besides, the Tm in data set [2] was 59.1 °C.

Turning to GGCTATGGAAACATAGCC (((((((....))))))), the folding enthalpy in data set [1] is -37.6 kcal/mol. For the same sequence, the Tm in data set [2] is 66.1 °C.

Consider GGCTATGGAAACATGGTC (.(.(((....))).).), for which the folding enthalpy in data set [1] is -23.9 kcal/mol. Besides, the Tm in data set [2] stood at 35.7 °C.

With GGCTATGGAAACGTAGCC (((((.(....).))))), the folding enthalpy in data set [1] is -46 kcal/mol. Further, in data set [2], the Tm was determined as 52.6 °C.

With GGCTATGGAAACGTAGTC (.(((.(....).))).), the folding enthalpy in data set [1] was -18.6 kcal/mol. Besides, the Tm in data set [2] is 32.3 °C.

GGCTATTCGAAAGAAGCC (((..(((....)))))): in data set [1], the folding enthalpy is -25.2 kcal/mol. Besides, the Tm in data set [2] was 37.7 °C.

Regarding GGCTCACGAAAGTGTGCC (((.(((....))).))), in data set [1], the folding enthalpy was -30.8 kcal/mol. Moreover, the Tm in data set [2] worked out at 64.3 °C.

Take GGCTCAGGAAACTAAGCC ((((.((....)).)))): in data set [1], the folding enthalpy was -29.1 kcal/mol. Further, the Tm in data set [2] came to 39 °C.

On to GGCTCAGGAAACTGGGCC (((.(((....))).))), for which the folding enthalpy in data set [1] is -43.7 kcal/mol. Further, in data set [2], the Tm came out at 58.3 °C.

Consider GGCTCCCGAAAGGGGCC (((.(((....)))))), for which, in data set [1], the folding enthalpy is -30.1 kcal/mol. In addition, the Tm in data set [2] was determined as 68 °C.

Consider GGCTCCGAAAGGACCGCC ((((((....)))..))), for which the folding enthalpy in data set [1] was -19.8 kcal/mol. Also, the Tm in data set [2] came out at 53.3 °C.

For GGCTCCGAAAGGAGAGCC ((((((....)))..))), the folding enthalpy in data set [1] was -20.7 kcal/mol. The Tm in data set [2] is 55.6 °C.

GGCTCCGAAAGGATTGCC ((((((....)))..))): the folding enthalpy in data set [1] was -19.6 kcal/mol. For the same sequence, the Tm in data set [2] was determined as 48.7 °C.

As for GGCTCGGGAAACCGAGTC (.(((((....))))).), the folding enthalpy in data set [1] was -29.9 kcal/mol. In data set [2], the Tm is 61.5 °C.

Take GGCTCGGGAAACTGAGCC (((((.(....).))))): the folding enthalpy in data set [1] is -61.1 kcal/mol. In addition, the Tm in data set [2] is 61.4 °C.

Regarding GGCTCTCGAAAGAGGCC (((.(((....)))))), the folding enthalpy in data set [1] was -43 kcal/mol. The Tm in data set [2] was found to be 56.9 °C.

Turning to GGCTCTGGAAACAGGGTC (.(.(((....))).).), the folding enthalpy in data set [1] was -29.6 kcal/mol. Also, the Tm in data set [2] came out at 37.5 °C.

For the sequence GGCTCTGGAAACGGAGTC (.(((.(....).))).), the folding enthalpy in data set [1] was -30.2 kcal/mol. Besides, the Tm in data set [2] came to 40 °C.

For the sequence GGCTGACGAAAGTCCGCC (((.(((....))).))), the folding enthalpy in data set [1] was -36.6 kcal/mol. Also, in data set [2], the Tm amounted to 58.6 °C.

On to GGCTGAGCGAAAGCTGCC (((..(((....)))))), for which the folding enthalpy in data set [1] was -20 kcal/mol. For the same sequence, in data set [2], the Tm came out at 51.6 °C.

Values taken from the array DNA melting data of Ke et al. (doi:10.1101/2024.01.08.574731).
